Experimental data published in ChEMBL document CHEMBL5303300, “EUbOPEN Chemogenomics Library - Multiplex” (2023).
Values joined by “and” are separate entries in the source; they are usually repeats but may differ in a detail not shown here. Identical values can stand only once.

Test system: HEK-293T
Test: Multiplex assay against HEK293T
Assay type: toxicity, cell-based
Conditions: human, number of replicates 2
Outline: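 Phenotypes for tubulin, mitochondrial mass and membrane permeability are expressed as per cents of healthy-nucleus cells. Cells were stained live at seeding with Hoechst33342, BioTracker Green Microtubule Cytoskeleton Dye, MitoTracker Red and Annexin V Alexa Fluor 680, then imaged after compound addition on a CQ1 microscope at 37°C and 5% CO2. Machine-learning gating in CellPathfinder separated Hoechst high-intensity objects from normal cells, divided normal cells by nuclear state (healthy, pyknosed, fragmented) and divided pyknosed cells into mitotic or apoptotic.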

[1] = 12 h, 1 µM, compound concentration 1 uM
[2] = 12 h, 10 µM, compound concentration 10 uM
[3] = 24 h, 1 µM, compound concentration 1 uM
[4] = 24 h, 10 µM, compound concentration 10 uM
[5] = 48 h, 1 µM, compound concentration 1 uM
[6] = 48 h, 10 µM, compound concentration 10 uM

With `CNc1ncc2cc(-c3ccc(-c4cccc(C)n4)cc3Cl)c(=O)n(C[C@H]3OC[C@H](N)CO3)c2n1` the “Population Apoptotic (%)” value [1] was 57% and 63%, the “Population Fragmented Nuclei (%)” value [1] was 2% and the “Population Healthy Nuclei (%)” value [1] was 85% and 82%. The “Population Hoechst High Intensity Objects (%)” value [1] was 5% and 6%, the “Population Membrane Permeable-Phenotype (%)” value [1] was 7% and 3% and the “Population Mitochondria Different-Phenotype (%)” value [1] was 8% and 9%. For the same compound, the “Population Mitotic Cells (%)” value [1] was 42% and 36%, the “Population Normal (%)” value [1] was 94% and 93% and the “Population Pyknosed Nuclei (%)” value [1] was 11% and 15%. The “Population Tubulin-Different-Phenotype (%)” value [1] was 28% and 30%, the “Total Cell Count” value [1] was 581 and 605 and the “Population Apoptotic (%)” value [2] was 36% and 26%. The “Population Fragmented Nuclei (%)” value [2] was 6% and 8%, the “Population Healthy Nuclei (%)” value [2] was 79% and 76% and the “Population Hoechst High Intensity Objects (%)” value [2] was 30%. The “Population Membrane Permeable-Phenotype (%)” value [2] was 25% and 20%, the “Population Mitochondria Different-Phenotype (%)” value [2] was 7% and 6% and the “Population Mitotic Cells (%)” value [2] was 63% and 73%. For the same compound, the “Population Normal (%)” value [2] was 69%, the “Population Pyknosed Nuclei (%)” value [2] was 13% and 15% and the “Population Tubulin-Different-Phenotype (%)” value [2] was 57% and 65%. The “Total Cell Count” value [2] was 885 and 788, the “Population Apoptotic (%)” value [3] was 51% and 54% and the “Population Fragmented Nuclei (%)” value [3] was 3%. The “Population Healthy Nuclei (%)” value [3] was 88% and 85%, the “Population Hoechst High Intensity Objects (%)” value [3] was 3% and 5% and the “Population Membrane Permeable-Phenotype (%)” value [3] was 2% and 3%. For the same compound, the “Population Mitochondria Different-Phenotype (%)” value [3] was 2% and 5%, the “Population Mitotic Cells (%)” value [3] was 48% and 45% and the “Population Normal (%)” value [3] was 96% and 94%. The “Population Pyknosed Nuclei (%)” value [3] was 8% and 11%, the “Population Tubulin-Different-Phenotype (%)” value [3] was 11% and 16% and the “Total Cell Count” value [3] was 923 and 803. For the same compound, the “Population Apoptotic (%)” value [4] was 20%, the “Population Fragmented Nuclei (%)” value [4] was 6% and 8% and the “Population Healthy Nuclei (%)” value [4] was 68% and 69%. The “Population Hoechst High Intensity Objects (%)” value [4] was 31% and 34%, the “Population Membrane Permeable-Phenotype (%)” value [4] was 18% and 11% and the “Population Mitochondria Different-Phenotype (%)” value [4] was 4% and 3%. For the same compound, the “Population Mitotic Cells (%)” value [4] was 79%, the “Population Normal (%)” value [4] was 68% and 65% and the “Population Pyknosed Nuclei (%)” value [4] was 25% and 22%. The “Population Tubulin-Different-Phenotype (%)” value [4] was 52% and 46%, the “Total Cell Count” value [4] was 1101 and 1092 and the “Population Apoptotic (%)” value [5] was 20% and 34%. For the same compound, the “Population Fragmented Nuclei (%)” value [5] was 9% and 6%, the “Population Healthy Nuclei (%)” value [5] was 85% and 88% and the “Population Hoechst High Intensity Objects (%)” value [5] was 6% and 5%. The “Population Membrane Permeable-Phenotype (%)” value [5] was 3% and 2%, the “Population Mitochondria Different-Phenotype (%)” value [5] was 0% and 2% and the “Population Mitotic Cells (%)” value [5] was 80% and 65%. For the same compound, the “Population Normal (%)” value [5] was 93% and 94%, the “Population Pyknosed Nuclei (%)” value [5] was 4% and the “Population Tubulin-Different-Phenotype (%)” value [5] was 7% and 9%. For the same compound, the “Total Cell Count” value [5] was 1888 and 1385, the “Population Apoptotic (%)” value [6] was 13% and 10% and the “Population Fragmented Nuclei (%)” value [6] was 4% and 6%. For the same compound, the “Population Healthy Nuclei (%)” value [6] was 68% and 70%, the “Population Hoechst High Intensity Objects (%)” value [6] was 28% and 30% and the “Population Membrane Permeable-Phenotype (%)” value [6] was 11% and 4%. The “Population Mitochondria Different-Phenotype (%)” value [6] was 2% and 1%, the “Population Mitotic Cells (%)” value [6] was 86% and 89% and the “Population Normal (%)” value [6] was 71% and 69%. The “Population Pyknosed Nuclei (%)” value [6] was 26% and 22%, the “Population Tubulin-Different-Phenotype (%)” value [6] was 26% and 21% and the “Total Cell Count” value [6] was 1638 and 1597.
For `Cc1ccc2c(N)c(C(=O)NC3CCc4cc(N5CC6CCC(C5)N6)ccc4C3)sc2n1.O=CO` (stereo unspecified), the “Population Apoptotic (%)” value [1] was 50% and 60%, the “Population Fragmented Nuclei (%)” value [1] was 3% and 5% and the “Population Healthy Nuclei (%)” value [1] was 85% and 82%. The “Population Hoechst High Intensity Objects (%)” value [1] was 12% and 13%, the “Population Membrane Permeable-Phenotype (%)” value [1] was 2% and 1% and the “Population Mitochondria Different-Phenotype (%)” value [1] was 57% and 50%. For the same compound, the “Population Mitotic Cells (%)” value [1] was 50% and 39%, the “Population Normal (%)” value [1] was 87% and 86% and the “Population Pyknosed Nuclei (%)” value [1] was 11%. The “Population Tubulin-Different-Phenotype (%)” value [1] was 79% and 80%, the “Total Cell Count” value [1] was 342 and 430 and the “Population Apoptotic (%)” value [2] was 77% and 90%. For the same compound, the “Population Fragmented Nuclei (%)” value [2] was 7% and 15%, the “Population Healthy Nuclei (%)” value [2] was 66% and 63% and the “Population Hoechst High Intensity Objects (%)” value [2] was 66% and 71%. The “Population Membrane Permeable-Phenotype (%)” value [2] was 15% and 21%, the “Population Mitochondria Different-Phenotype (%)” value [2] was 60% and 54% and the “Population Mitotic Cells (%)” value [2] was 22% and 9%. For the same compound, the “Population Normal (%)” value [2] was 33% and 28%, the “Population Pyknosed Nuclei (%)” value [2] was 26% and 21% and the “Population Tubulin-Different-Phenotype (%)” value [2] was 68% and 63%. The “Total Cell Count” value [2] was 206 and 183, the “Population Apoptotic (%)” value [3] was 58% and 60% and the “Population Fragmented Nuclei (%)” value [3] was 5% and 3%. The “Population Healthy Nuclei (%)” value [3] was 86% and 89%, the “Population Hoechst High Intensity Objects (%)” value [3] was 13% and 16% and the “Population Membrane Permeable-Phenotype (%)” value [3] was 1% and 2%. The “Population Mitochondria Different-Phenotype (%)” value [3] was 60% and 50%, the “Population Mitotic Cells (%)” value [3] was 41% and 40% and the “Population Normal (%)” value [3] was 86% and 83%. For the same compound, the “Population Pyknosed Nuclei (%)” value [3] was 8% and 6%, the “Population Tubulin-Different-Phenotype (%)” value [3] was 72% and 71% and the “Total Cell Count” value [3] was 413 and 427. The “Population Apoptotic (%)” value [4] was 95% and 72%, the “Population Fragmented Nuclei (%)” value [4] was 11% and 14% and the “Population Healthy Nuclei (%)” value [4] was 59% and 66%. The “Population Hoechst High Intensity Objects (%)” value [4] was 67% and 66%, the “Population Membrane Permeable-Phenotype (%)” value [4] was 14% and 13% and the “Population Mitochondria Different-Phenotype (%)” value [4] was 66% and 63%. The “Population Normal (%)” value [4] was 32% and 33%, the “Population Pyknosed Nuclei (%)” value [4] was 29% and 19% and the “Population Tubulin-Different-Phenotype (%)” value [4] was 61% and 55%. The “Total Cell Count” value [4] was 216 and 168, the “Population Apoptotic (%)” value [5] was 40% and 66% and the “Population Fragmented Nuclei (%)” value [5] was 5%. The “Population Healthy Nuclei (%)” value [5] was 88% and 87%, the “Population Hoechst High Intensity Objects (%)” value [5] was 8% and 10% and the “Population Membrane Permeable-Phenotype (%)” value [5] was 1% and 0%. The “Population Mitochondria Different-Phenotype (%)” value [5] was 32% and 41%, the “Population Mitotic Cells (%)” value [5] was 59% and 33% and the “Population Normal (%)” value [5] was 91% and 89%. For the same compound, the “Population Pyknosed Nuclei (%)” value [5] was 5% and 7%, the “Population Tubulin-Different-Phenotype (%)” value [5] was 61% and 73% and the “Total Cell Count” value [5] was 596 and 593. For the same compound, the “Population Apoptotic (%)” value [6] was 77% and 87%, the “Population Fragmented Nuclei (%)” value [6] was 9% and 15% and the “Population Healthy Nuclei (%)” value [6] was 57% and 60%. The “Population Hoechst High Intensity Objects (%)” value [6] was 67%, the “Population Membrane Permeable-Phenotype (%)” value [6] was 14% and 10% and the “Population Mitochondria Different-Phenotype (%)” value [6] was 63% and 70%. The “Population Mitotic Cells (%)” value [6] was 22% and 12%, the “Population Normal (%)” value [6] was 32% and the “Population Pyknosed Nuclei (%)” value [6] was 32% and 24%. For the same compound, the “Population Tubulin-Different-Phenotype (%)” value [6] was 48% and 57% and the “Total Cell Count” value [6] was 254 and 203.
